# pIC50: −log10 of the molar value.
# Target: T1, Interstitial collagenase (Homo sapiens, UniProt P03956)
# T1 sequence (P03956 whole entry): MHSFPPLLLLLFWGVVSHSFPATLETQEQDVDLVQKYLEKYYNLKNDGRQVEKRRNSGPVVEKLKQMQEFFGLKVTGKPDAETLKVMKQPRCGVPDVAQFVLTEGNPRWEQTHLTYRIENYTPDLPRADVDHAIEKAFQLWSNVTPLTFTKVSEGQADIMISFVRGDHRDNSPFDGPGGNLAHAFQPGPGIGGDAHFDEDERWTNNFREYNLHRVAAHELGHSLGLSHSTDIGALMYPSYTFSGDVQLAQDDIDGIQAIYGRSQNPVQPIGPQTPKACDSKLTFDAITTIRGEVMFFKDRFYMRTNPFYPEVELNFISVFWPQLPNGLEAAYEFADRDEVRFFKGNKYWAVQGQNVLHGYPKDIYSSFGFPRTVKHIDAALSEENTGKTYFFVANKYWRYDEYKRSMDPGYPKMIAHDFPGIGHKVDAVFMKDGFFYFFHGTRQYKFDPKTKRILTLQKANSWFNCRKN
# Experiment: Inhibition of degradation of radiolabeled rat skin type I collagen by semipurified human lung fibroblast collagenase
# In short: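 Collagenase from WI-38 human lung fibroblast culture supernatants, trypsin-activated and semipurified. Substrate was 3H- or 14C-acetylated rat skin type I collagen, 100 μg/tube, added at 4 °C. Enzyme amount set to degrade 70% of collagen. Compounds were dissolved in MeOH by sonication and serially diluted. Incubation ran 1000 min at 37 °C, then centrifugation at 4 °C. Supernatant soluble peptides were scintillation counted.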
row,pIC50,SMILES
1,5.36,CC[C@H](N[C@@H](CC(C)C)C(=O)N[C@@H](CCCCN)C(=O)NC)P(=O)(O)O
2,6.54,CC[C@H](N[C@@H](CC(C)C)C(=O)N[C@@H](CCCNC(=N)N)C(=O)NC)P(=O)(O)O
3,6.59,CNC(=O)[C@H](Cc1ccc(OC)cc1)NC(=O)[C@H](CC(C)C)N[C@H](C)P(=O)(O)O
4,5.54,CNC(=O)[C@H](Cc1ccc(OC)cc1)NC(=O)C(CC(C)C)NC(CC(C)C)P(=O)(O)O (stereo not given in full)
5,6.12,CC[C@H](N[C@@H](CC(C)C)C(=O)N[C@@H](Cn1cccn1)C(=O)NC)P(=O)(O)O
6,< 5.00,CC[C@H](N[C@H](CC(C)C)C(=O)N[C@@H](Cc1ccccc1)C(=O)NC)P(=O)(O)O
7,4.81,CC[C@H](N[C@H](CC(C)C)C(=O)N[C@@H](Cc1ccc(OC)cc1)C(=O)NC)P(=O)(O)O
8,< 4.00,CCC(NC(CC(C)C)C(=O)N[C@@H](Cc1ccc(OC)cc1)C(=O)NC)[PH](=O)O (stereo not given in full)
9,6.46,CNC(=O)[C@H](Cc1ccc(OC)cc1)NC(=O)[C@H](CC(C)C)N[C@@H](CCNC(=O)OCc1ccccc1)C(=O)O
10,6.62,CC[C@@H](N[C@@H](CC(C)C)C(=O)N[C@@H](Cc1ccccc1)C(=O)NC)P(=O)(O)O
11,< 5.00,CC[C@@H](N[C@H](CC(C)C)C(=O)N[C@@H](Cc1ccccc1)C(=O)NC)P(=O)(O)O
12,4.80,CCCC(NC(CC(C)C)C(=O)N[C@@H](Cc1ccc(OC)cc1)C(=O)NC)P(=O)(O)O (stereo not given in full)
13,6.28,CNC(=O)[C@H](Cc1ccc(OC)cc1)NC(=O)[C@H](CC(C)C)N[C@@H](C)P(=O)(O)O
14,5.74,CNC(=O)[C@H](Cc1ccccc1)NC(=O)[C@H](CC(C)C)N[C@H](CCc1ccccc1)P(=O)(O)O
15,4.39,CCCCC(NC(CC(C)C)C(=O)N[C@@H](Cc1ccc(OC)cc1)C(=O)NC)P(=O)(O)O (stereo not given in full)
16,4.43,CNC(=O)CP(=O)(O)C[C@@H](CC(C)C)C(=O)N[C@@H](Cc1ccc(OC)cc1)C(=O)NC
17,6.52,CC[C@@H](N[C@@H](CC(C)C)C(=O)N[C@@H](Cc1ccc(OC)cc1)C(=O)NC)P(=O)(O)O
18,6.82,CC[C@H](N[C@@H](CC(C)C)C(=O)N[C@@H](Cc1nc2ccccc2[nH]1)C(=O)NC)P(=O)(O)O
19,< 4.00,CNC(=O)[C@H](Cc1ccc(OC)cc1)NC(=O)C(CC(C)C)NC(C)P(C)(=O)O (stereo not given in full)
20,6.40,CNC(=O)[C@H](Cc1ccccc1)NC(=O)[C@H](CC(C)C)N[C@@H](CCc1ccccc1)P(=O)(O)O
21,6.33,CC[C@H](N[C@@H](CC(C)C)C(=O)N[C@@H](Cc1ccc(OC)cc1)C(=O)NC)P(=O)(O)O
22,6.13,CC[C@@H](N[C@@H](CC(C)C)C(=O)N[C@@H](CCCCN)C(=O)NC)P(=O)(O)O
23,5.87,CC[C@H](N[C@@H](CC(C)C)C(=O)N[C@@H](CC(=O)NCCN1CCCC1)C(=O)NC)P(=O)(O)O
24,5.54,CNC(=O)[C@H](Cc1ccc(OC)cc1)NC(=O)C(CC(C)C)NC(C(C)C)P(=O)(O)O (stereo not given in full)
25,< 5.00,CNC(=O)[C@H](Cc1ccc(OC)cc1)NC(=O)[C@H](CC(C)C)N[C@H](C)C(=O)O
26,6.31,CC[C@H](N[C@@H](CC(C)C)C(=O)N[C@@H](CCCN(C)C)C(=O)NC)P(=O)(O)O
27,7.30,CC[C@H](N[C@@H](CC(C)C)C(=O)N[C@@H](Cc1c[nH]c2ccccc12)C(=O)NC)P(=O)(O)O
28,6.64,CC[C@H](N[C@@H](CC(C)C)C(=O)N[C@@H](Cc1ccccc1)C(=O)NC)P(=O)(O)O
29,5.81,CNC(=O)[C@H](Cc1ccccc1)NC(=O)[C@H](CC(C)C)N[C@@H](CC(C)C)P(=O)(O)O
30,4.41,CC[C@@H](N[C@H](CC(C)C)C(=O)N[C@@H](Cc1ccc(OC)cc1)C(=O)NC)P(=O)(O)O
